# Active and inactive are the calls of the source. The calls are words filed in the database; no cut-off is given here.
# What was measured:
# Plasmodium falciparum [1] = experiment: Antiplasmodial activity against chloroquine-resistant Plasmodium falciparum W2 assessed as inhibition of parasite LDH activity after 72 hrs by spectrophotometry; format: functional, organism-based; settings: W2, 72 h
# How it was run: (§1)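 Asynchronous cultures (1-1.5% parasitemia, 1% final haematocrit) in human A+ RBCs were grown in RPMI 1640 with 1% AlbuMax, hypoxanthine, HEPES and glutamine, at 37 °C under 1% O₂/5% CO₂. IC50 is the mean±SD of ≥3 experiments.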
# Plasmodium falciparum [2] = experiment: Antiplasmodial activity against chloroquine-sensitive Plasmodium falciparum D10 assessed as inhibition of parasite LDH activity after 72 hrs by spectrophotometry; format: functional, organism-based; settings: D10, 72 h; how it was run: as §1
# Rattus norvegicus [3] = organism: Rattus norvegicus; experiment: Vasodilatory activity in pre-contracted Wistar rat aortic rings in presence of 1 uM ODQ; format: functional, Aorta
# How it was run: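 Endothelium-denuded aortic strips from male Wistar rats (180-200 g) were kept in Krebs-bicarbonate at 37 °C, pH 7.4. ODQ at 1 μM was added 5 min before contraction with 1 μM phenylephrine. Cumulative relaxation curves were recorded isometrically. EC50 is the mean of ≥5 determinations.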
# Rattus norvegicus [4] = organism: Rattus norvegicus; experiment: Vasodilatory activity in pre-contracted Wistar rat aortic rings; format: functional, Aorta
# How it was run: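 Aortic strips, endothelium removed, from male Wistar rats (180-200 g) were held in Krebs-bicarbonate at 37 °C, pH 7.4, gassed with 95% O₂/5% CO₂. After 90 min equilibration they were contracted with 1 μM phenylephrine. Cumulative concentration-response curves were run at plateau, with isometric recording. EC50 is the mean of ≥5 determinations.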
# Plasmodium berghei [5] = experiment: Antiplasmodial activity against Plasmodium berghei ANKA infected in C57BL/6 mouse assessed as reduction in parasitemia at 1 mg, ip daily for 5 days measured after 72 hrs relative to control; format: functional, organism-based
# Plasmodium berghei [6] = experiment: Antiplasmodial activity against Plasmodium berghei ANKA infected in C57BL/6 mouse assessed as reduction in parasitemia at 1.15 mg, ip daily for 5 days measured upto 24 hrs relative to control; format: functional, organism-based
# How it was run: (§2)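 C57BL/6 mice aged 6-8 weeks were infected ip with 1x10⁶ PbA-GFP parasitized red blood cells. Parasitemia, motor behaviour, rectal temperature and weight were checked from day 5. Treatment began at late-stage CM, defined by neurological signs (ataxia, paralysis, poor righting, seizures, roll-over, coma). Doses were 100 μL ip daily for 5 days: 1.4 mg in 20% DMSO/20% PEG400/60% saline, 1.15 mg in saline.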
# Plasmodium berghei [7] = experiment: Antiplasmodial activity against Plasmodium berghei ANKA infected in C57BL/6 mouse assessed as reduction in parasitemia at 1.15 mg, ip daily for 5 days measured after 72 hrs relative to control; format: functional, organism-based; how it was run: as §2
# Plasmodium berghei [8] = experiment: Antiplasmodial activity against Plasmodium berghei ANKA infected in C57BL/6 mouse assessed as mouse survival 1.15 mg, ip daily for 5 days relative to control; format: functional, organism-based; how it was run: as §2
# Plasmodium berghei [9] = experiment: Antiplasmodial activity against Plasmodium berghei ANKA infected in C57BL/6 mouse assessed as mouse survival at 1 mg, ip daily for 5 days relative to control; format: functional
# Plasmodium berghei [10] = experiment: Antiplasmodial activity against Plasmodium berghei ANKA infected in C57BL/6 mouse assessed as reduction in parasitemia at 1 mg, ip daily for 5 days measured upto 24 hrs relative to control; format: functional; design: scale not given: the % may be the effect or the level left
# Plasmodium berghei [11] = experiment: Antiplasmodial activity against Plasmodium berghei ANKA infected in C57BL/6 mouse assessed as reduction in parasitemia at 1.4 mg, ip daily for 5 days measured after 72 hrs relative to control; format: functional, organism-based; how it was run: as §2
# Plasmodium berghei [12] = experiment: Antiplasmodial activity against Plasmodium berghei ANKA infected in C57BL/6 mouse assessed as mouse survival at 1.4 mg, ip daily for 5 days relative to control; format: functional; how it was run: as §2
# Plasmodium berghei [13] = experiment: Antiplasmodial activity against Plasmodium berghei ANKA infected in C57BL/6 mouse assessed as reduction in parasitemia at 1.4 mg, ip daily for 5 days measured upto 24 hrs relative to control; format: functional; design: scale not given: the % may be the effect or the level left; how it was run: as §2
# [14] = Rattus norvegicus, Aorta, read-out: EC50
smiles,measurement,setting,value
CCNCCCCCCO[N+](=O)[O-],IC50,Plasmodium falciparum [1],> 5000 nM
same,IC50,Plasmodium falciparum [2],> 5000 nM
O=[N+]([O-])OCCN1CCN(Cc2cc(Nc3ccnc4cc(Cl)ccc34)ccc2O)CC1,IC50,Plasmodium falciparum [1],138 nM
same,EC50,Rattus norvegicus [3]; [14],6500 nM
same,IC50,Plasmodium falciparum [2],55 nM
same,EC50,Rattus norvegicus [4]; [14],120 nM
O=[N+]([O-])OCCN1CCNCC1,IC50,Plasmodium falciparum [1],> 5000 nM
same,IC50,Plasmodium falciparum [2],> 5000 nM
O=[N+]([O-])OCCCN1CCN(Cc2cc(Nc3ccnc4cc(Cl)ccc34)ccc2O)CC1,IC50,Plasmodium falciparum [1],34 nM
same,EC50,Rattus norvegicus [3]; [14],3600 nM
same,IC50,Plasmodium falciparum [2],18 nM
same,EC50,Rattus norvegicus [4]; [14],79 nM
CCN(CCCCC(CO[N+](=O)[O-])O[N+](=O)[O-])Cc1cc(Nc2ccnc3cc(Cl)ccc23)ccc1O (stereo not given),IC50,Plasmodium falciparum [1],21 nM
same,Activity,Plasmodium berghei [5],Active
same,EC50,Rattus norvegicus [3]; [14],> 30000 nM
same,Activity,Plasmodium berghei [6],inactive
same,IC50,Plasmodium falciparum [2],38 nM
same,Activity,Plasmodium berghei [7],Active
same,Survival,Plasmodium berghei [8],inactive
same,EC50,Rattus norvegicus [4]; [14],220 nM
CCN(CCOc1no[n+]([O-])c1-c1ccccc1)Cc1cc(Nc2ccnc3cc(Cl)ccc23)ccc1O,IC50,Plasmodium falciparum [1],24 nM
same,EC50,Rattus norvegicus [3]; [14],> 10000 nM
same,IC50,Plasmodium falciparum [2],23 nM
same,EC50,Rattus norvegicus [4]; [14],1200 nM
CCN(CC)Cc1cc(Nc2ccnc3cc(Cl)ccc23)ccc1O.Cl,IC50,Plasmodium falciparum [1],16 nM
same,Activity,Plasmodium berghei [5],Active
same,EC50,Rattus norvegicus [3],Not Active
same,IC50,Plasmodium falciparum [2],12 nM
same,EC50,Rattus norvegicus [4],Not Active
O=[N+]([O-])OCC1CCN(Cc2cc(Nc3ccnc4cc(Cl)ccc34)ccc2O)CC1,IC50,Plasmodium falciparum [1],28 nM
same,EC50,Rattus norvegicus [3]; [14],> 30000 nM
same,IC50,Plasmodium falciparum [2],19 nM
same,EC50,Rattus norvegicus [4]; [14],100 nM
CN(C)CCCOc1no[n+]([O-])c1S(=O)(=O)c1ccccc1,IC50,Plasmodium falciparum [1],> 5000 nM
same,EC50,Rattus norvegicus [3]; [14],> 10000 nM
same,IC50,Plasmodium falciparum [2],> 5000 nM
same,EC50,Rattus norvegicus [4]; [14],14300 nM
CCN(CCCCCCO[N+](=O)[O-])Cc1cc(Nc2ccnc3cc(Cl)ccc23)ccc1O,IC50,Plasmodium falciparum [1],28 nM
same,EC50,Rattus norvegicus [3]; [14],> 30000 nM
same,IC50,Plasmodium falciparum [2],31 nM
same,EC50,Rattus norvegicus [4]; [14],450 nM
O=[N+]([O-])OCCCNCc1cc(Nc2ccnc3cc(Cl)ccc23)ccc1O,IC50,Plasmodium falciparum [1],62 nM
same,EC50,Rattus norvegicus [3]; [14],11000 nM
same,IC50,Plasmodium falciparum [2],27 nM
same,EC50,Rattus norvegicus [4]; [14],420 nM
O=[N+]([O-])OCC1CCNCC1,IC50,Plasmodium falciparum [1],> 5000 nM
same,IC50,Plasmodium falciparum [2],> 5000 nM
CCN(CCOc1no[n+]([O-])c1S(=O)(=O)c1ccccc1)Cc1cc(Nc2ccnc3cc(Cl)ccc23)ccc1O.Cl.Cl.Cl,IC50,Plasmodium falciparum [1],152 nM
same,Activity,Plasmodium berghei [5],Active
same,EC50,Rattus norvegicus [3]; [14],1000 nM
same,Survival,Plasmodium berghei [9],8%
same,Activity,Plasmodium berghei [10],72%
same,Activity,Plasmodium berghei [11],Active
same,IC50,Plasmodium falciparum [2],46 nM
same,Activity,Plasmodium berghei [7],Active
same,Survival,Plasmodium berghei [12],23%
same,EC50,Rattus norvegicus [4]; [14],17 nM
same,Activity,Plasmodium berghei [13],76%
CN(C)CCCOc1no[n+]([O-])c1-c1ccccc1,IC50,Plasmodium falciparum [1],4940 nM
same,IC50,Plasmodium falciparum [2],> 5000 nM
same,EC50,Rattus norvegicus [4]; [14],30 nM
O=[N+]([O-])OCCC1CCNCC1,IC50,Plasmodium falciparum [1],> 5000 nM
same,IC50,Plasmodium falciparum [2],> 5000 nM
CCNCCCCC(CO[N+](=O)[O-])O[N+](=O)[O-] (stereo not given),IC50,Plasmodium falciparum [1],> 5000 nM
same,IC50,Plasmodium falciparum [2],> 5000 nM
CCN(CCCO[N+](=O)[O-])Cc1cc(Nc2ccnc3cc(Cl)ccc23)ccc1O,IC50,Plasmodium falciparum [1],31 nM
same,EC50,Rattus norvegicus [3]; [14],3300 nM
same,IC50,Plasmodium falciparum [2],27 nM
same,EC50,Rattus norvegicus [4]; [14],450 nM
O=[N+]([O-])OCCC1CCN(Cc2cc(Nc3ccnc4cc(Cl)ccc34)ccc2O)CC1,IC50,Plasmodium falciparum [1],25 nM
same,EC50,Rattus norvegicus [3]; [14],> 30000 nM
same,IC50,Plasmodium falciparum [2],19 nM
same,EC50,Rattus norvegicus [4]; [14],100 nM
O=[N+]([O-])OCCCN1CCNCC1,IC50,Plasmodium falciparum [1],> 5000 nM
same,IC50,Plasmodium falciparum [2],> 5000 nM

# Reference: ChEMBL document CHEMBL1770125, “Amodiaquine analogues containing NO-donor substructures: synthesis and their preliminary evaluation as potential tools in the treatment of cerebral malaria” (Eur J Med Chem, 2011)
